Experimental data as given in ChEMBL document CHEMBL4680095, “Potent Antitumor Activities and Structure Basis of the Chiral β-Lactam Bridged Analogue of Combretastatin A-4 Binding to Tubulin” (J Med Chem, 2016).
Activity calls are given as the source filed them. The calls are words filed in the database; no cut-off is given here.

Experiments:
[1] = test system: A2780; assay: Growth inhibition of human A2780 cells; format: functional, cell-based
[2] = Inhibition of pig brain tubulin polymerization incubated for 20 mins by spectrophotometry; format: tissue-based, Sus scrofa
[3] = test system: SK-OV-3; assay: Growth inhibition of human SK-OV-3 cells; format: functional, cell-based
[4] = test system: MDA-MB-231; assay: Growth inhibition of human MDA-MB-231 cells; format: functional, cell-based
[5] = test system: HeLa; assay: Growth inhibition of human HeLa cells; format: functional, cell-based
[6] = Toxicity in Balb/C mouse; details: in vivo
[7] = Toxicity in Balb/C mouse xenografted with human A2780 cells assessed as induction of body weight loss at 12.5 mg/kg, ip dosed once every 2 days; format: organism-based; details: in vivo, 48 h, time 2 day
Procedure, shortened: (§1)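 Xenograft model built by subcutaneous inoculation of A2780 cells into female Balb/C nude mice, then treated at 12.5 mg/kg. Read-outs named per line: tumor growth, main organs examined for abnormalities, body weight monitored.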

[8] = test system: A2780; assay: Antitumor activity against human A2780 cells xenografted in Balb/C mouse assessed as inhibition of tumor growth at 12.5 mg/kg, ip dosed once every 2 days; format: functional, organism-based; details: time 2.0 day; procedure, shortened: as §1
[9] = Toxicity in Balb/C mouse xenografted with human A2780 cells assessed as induction of abnormalities of visceral organs at 12.5 mg/kg, ip dosed once every 2 days; format: organism-based; details: in vivo, 48 h, time 2 day; procedure, shortened: as §1

Row | SMILES | IC50 [1] [µM] | IC50 [2] [µM] | IC50 [3] [µM] | IC50 [4] [µM] | IC50 [5] [µM] | LD50 [6] [mg/kg] | Activity [7] | TGI [8] | Activity [9]
1 | C=C1C(=O)N(c2cc(OC)c(OC)c(OC)c2)[C@H]1c1ccc(OC)c(O)c1 | 0.115 | 6.6 | 0.114 | 0.308 | 0.243 |  |  |  | 
2 | COc1ccc(/C=C\c2cc(OC)c(OC)c(OC)c2)cc1O [COMBRETASTATIN A4] |  | 1.32 |  |  |  |  |  |  | 
3 | COc1cc2c(c(OC)c1OC)-c1ccc(OC)c(=O)cc1[C@@H](NC(C)=O)CC2 [COLCHICINE] |  |  |  |  |  | 4 |  |  | 
4 | C=C1C(=O)N(c2cc(OC)c(OC)c(OC)c2)[C@@H]1c1ccc(OC)c(O)c1 | 4.6 | > 100 | 3.5 | > 10 | 5.5 |  |  |  | 
5 | COc1ccc([C@H]2[C@@H](C)C(=O)N2c2cc(OC)c(OC)c(OC)c2)cc1O | 0.031 | 3.5 | 0.057 | 0.056 | 0.063 | > 500 | Non-Toxic | Active | Non-Toxic
